Screens deposited in PubChem BioAssay by Broad Institute.
S100A4 MyoIIA = inhibitors of S100A4-myosin IIA peptide binding, primary screen, biochemical, fluorescence polarization, TAMRA-MyoIIA peptide. AID 652163, 2013. Protein S100-A4 (Homo sapiens), P26447. actives 0.14% (n = 360,000). inhibition, % at 10.7 µM;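 active = mean inhibition of at least 70% across replicates, with every replicate also reaching that level; inconclusive = mean inhibition reaches 70% but some replicates fall short; inactive = mean inhibition below 70%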
Target sequence (P26447 whole entry, looked up): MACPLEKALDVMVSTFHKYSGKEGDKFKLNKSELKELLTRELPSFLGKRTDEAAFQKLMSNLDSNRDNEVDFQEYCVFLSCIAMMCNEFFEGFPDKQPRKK
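incubation = readout 5 min after mixing, signal stable up to 60 min | system = S100A4 monomer protein | buffer or medium = HEPES pH 7.2 with CaCl2, KCl, NaCl, DTT, Triton | benchmarks = neutral control DMSO, positive control TFP | also added = fluorescent myosin IIA peptide, 5 nM | compound dosing = one concentration per compound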
ERAP1 inh = human ERAP1 aminopeptidase inhibitors, primary screen, biochemical, single point, plate reader | Endoplasmic reticulum aminopeptidase 1 (Homo sapiens), Q9NZ08 | actives 0.15% (n = 340,000) | AID 652197, 2013 | recombinant ERAP1, Leu-AMC fluorescence, 60 min | inhibition, % at 10.7 µM;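 active = mean replicate inhibition of at least 30%, or all replicates individually reaching that 30% level; inactive = mean below 30% and not every replicate reaching it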;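 note: 0% = neutral control wells and 100% = L-leucinethiol positive control wells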
miR-122 sensor = miR-122 Renilla sensor signal increase in Huh7, primary screen, miR-122 inhibitor project, cell-based, single point, plate reader; Huh7 miR-122 Renilla luciferase sensor, 48 h; neutral wells = 0, positive control = 100; activation (reporter increase), % at 12.5 µM; actives 0.3% (n = 340,000);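 active = mean replicate activation score at least 90 and every replicate individually at or above 90; inconclusive = only one of the two criteria met; inactive = neither criterion met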;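 note: higher luciferase means less miR-122 activity so hits act as miR-122 inhibitors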
Rtt109 Vps75 = inhibitors of C. albicans Rtt109/Vps75 HAT, primary screen, biochemical, ThioGlo CoA-SH fluorescence, plate reader; inhibition, % at 34.9 µM; purified Rtt109/Vps75, 4 h; actives 0.16% (n = 330,000); AID 540336, 2011;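 active = inhibition of at least 50% in every replicate; inconclusive = best replicate reaches 50% inhibition but some replicates fall short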
Target sequence (Q5AAJ8 whole entry, looked up): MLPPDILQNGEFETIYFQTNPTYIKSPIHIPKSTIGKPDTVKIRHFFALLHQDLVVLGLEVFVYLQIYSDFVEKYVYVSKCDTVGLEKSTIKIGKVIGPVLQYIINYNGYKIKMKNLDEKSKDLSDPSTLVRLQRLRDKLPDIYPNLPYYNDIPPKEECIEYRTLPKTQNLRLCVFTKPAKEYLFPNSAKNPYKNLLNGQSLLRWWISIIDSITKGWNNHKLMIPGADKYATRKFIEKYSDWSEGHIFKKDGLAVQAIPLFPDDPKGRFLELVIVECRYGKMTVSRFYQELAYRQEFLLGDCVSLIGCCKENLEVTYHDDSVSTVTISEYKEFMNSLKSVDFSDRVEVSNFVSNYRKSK
AF4-AF9 inh = inhibitors of AF4 peptide binding to AF9, primary screen, biochemical, AlphaScreen, biotin-AF4 peptide, FLAG-AF9, single point; inhibition, % at 10 µM; actives 0.47% (n = 350,000); Protein AF-9 (Homo sapiens), P42568;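 active = every replicate reaching a set inhibition limit, whatever the replicate mean, cut at about 25% in these data; inconclusive = mean inhibition reaches that limit but some replicates miss it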;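 note: 0% = plate neutral control median and 100% = total signal loss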
Starred values were filed as active, the others as inactive; ? = inconclusive; / = no result shown; [ ] = remark or other dose. Only some compounds are listed: those with a hit (about 0.86% of all), similar ones and a draw of the others.

SMILES	S100A4 MyoIIA	ERAP1 inh	miR-122 sensor	Rtt109 Vps75	AF4-AF9 inh
CCC(C)N1C(=O)S/C(=C/c2ccc3c(c2)n(C)c(=O)n3C)C1=O (stereo unspecified)	-1.0	1.2	-4.4	8.3	11.2
COc1cccc(-c2ccc3n(c2=O)C[C@H]2[C@H](CO)[C@@H](C(=O)N4CCOCC4)N[C@@H]32)c1	85.4*	2.0	11.1[16.7 µM]	/	0.3
Cc1cc(Cl)c(S(=O)(=O)NCc2ccccc2)cc1OCC(N)=O	/	/	173.6*	-1.7	/
CC(C)NC(=O)Nc1ccc2c(c1)C(=O)N([C@@H](C)CO)C[C@H](C)[C@H](CN(C)C(=O)c1ccncc1)OCCCC[C@H](C)O2	96.1*	4.5	9.1[16.7 µM]	/	-1.3
COc1ccc(CN(C)C[C@H]2Oc3ccc(NS(=O)(=O)c4cn(C)cn4)cc3C(=O)N([C@@H](C)CO)C[C@@H]2C)cc1	-1.9	-2.0	0.0[16.7 µM]	/	-3.5
O=C(NC1CCCCCC1)c1ccc(Br)o1	0.4	2.4	/	-12.8	-0.2
C[C@H]1CCCCO[C@H](CN(C)Cc2ccncc2)[C@@H](C)CN([C@@H](C)CO)C(=O)c2cc(NC(=O)CCCN(C)C)ccc2O1	6.0	-1.6	6.5[16.7 µM]	/	-9.4
C[C@@H]1CCCCO[C@@H](CN(C)Cc2ccc(C(F)(F)F)cc2)[C@H](C)CN([C@H](C)CO)C(=O)c2cc(NC(=O)Nc3ccc4c(c3)OCO4)ccc2O1	1.9	-3.2	-9.2[16.7 µM]	/	2.3
COc1ccc(C#Cc2ccc3c(c2)[C@]2(C(=O)N3)[C@H](c3ccc(OCCO)cc3)N3[C@H](c4ccccc4)[C@H](c4ccccc4)OC(=O)[C@H]3[C@@H]2C(=O)N2CCCCCCC2)cc1	-41.5	1.2	/	/	-8.8
CCN1C(=O)c2cccc3c(S(=O)(=O)NCc4ccccc4)ccc1c23	-3.2	20.0	/	-1.8	?
O=C(Nc1nc2ccc(S(=O)(=O)N3CCCC3)cc2s1)C1CCCCC1	/	/	130.4*	-1.9	/
CNC(=O)C[C@@H]1CC[C@H]2[C@H](COc3ccc(NC(=O)C(C)C)cc3C(=O)N2C)O1	/	/	-6.7[16.7 µM]	/	/
CC(C)NC(=O)N(C)C[C@@H]1Oc2c(NC(=O)C3CCCCC3)cccc2C(=O)N([C@H](C)CO)C[C@H]1C	5.4	-1.3	-0.8[16.7 µM]	/	-2.1
CC1CCN(c2nc(/C=C/c3ccccc3)nc3ccccc23)CC1	-4.2	-0.2	/	-3.2	32.2*
Cc1cc(CN2C(=O)c3ccccc3C2=O)no1	/	/	5.7	57.5*	/
Oc1ccccc1N=Nc1ccccc1O	-3.4	-0.3	/	-10.5	-1.0
Cc1ccc(S(=O)(=O)N[C@@H]2CCCN(Cc3cccc(OCCO)c3)C2)cc1	-2.5	/	/	/	7.2
CN(C)CC#Cc1cccc(-c2nc(C(=O)N[C@@H]3CCN(Cc4ccccc4)C3)cc3c2[C@H](CCO)N(S(=O)C(C)(C)C)C3)c1 (stereo partly specified)	-55.7	0.6	/	/	16.0
Nc1ccc(Nc2ccc([N+](=O)[O-])cc2[N+](=O)[O-])cc1	-2.3	5.1	/	-12.6	26.6*
CN1CCN(S(=O)(=O)c2cccc(C(=O)N(C)CC(=O)Nc3ccc(F)c(F)c3F)c2)CC1	-12.4	99.0*	/	-3.2	0.3
